Assay results published in ChEMBL document CHEMBL1932999, “Increased susceptibility to resveratrol of Helicobacter pylori strains isolated from patients with gastric carcinoma” (2011).
Values after ≈ are worked out from the molar mass of the structure shown.

Legend:
Helicobacter pylori [1] = experiment: Antibacterial activity against CagA-expressing Helicobacter pylori 18K7 isolated from gastric carcinoma patient after 24 hrs compound exposure followed by incubation on Columbia-blood agar plate for 3 to 5 days; type: functional
Summary of the method: (§1)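 Compound dissolved in water with 4% DMSO, filter-sterilized, and serially twofold diluted in Brucella broth with 10% bovine fetal serum. Inoculum from 48 h microaerobic Brucella agar-BFS cultures, added at approximately 10^6 CFU/mL final. Broth incubated microaerobically at 37 °C for 24 or 48 h, then each dilution subcultured onto Columbia-blood agar. MBC is the lowest concentration with no growth on subculture. Triplicate; mean ± SD.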

Helicobacter pylori [2] = experiment: Bactericidal activity against CagA-expressing Helicobacter pylori CCUG17874 isolated from chronic gastritis patient compound exposure followed by incubation on Columbia-blood agar plate for 3 to 5 days; type: functional, organism-based; conditions: TDE = time-dependent effect
Summary of the method: (§2)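 Broth microdilution MBC against clinical H. pylori isolates (cagA by PCR; stocks kept frozen in Columbia broth with 20% glycerol). Compound dissolved in water with 4% DMSO, filter-sterilized, double diluted in Brucella broth with 10% fetal bovine serum. Inoculum about 10^6 CFU/mL from 48 h microaerobic Brucella agar-BFS cultures. Plates held microaerobically at 37 °C for 24 and 48 h. Each well was then spotted onto Columbia-blood agar for 3-5 days. MBC is the lowest concentration giving no regrowth. Triplicate, mean ± SD.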

Helicobacter pylori [3] = experiment: Antibacterial activity against CagA-deficient Helicobacter pylori G204 isolated from chronic gastritis patient after 24 hrs compound exposure followed by incubation on Columbia-blood agar plate for 3 to 5 days; type: functional; summary of the method: as §1
Helicobacter pylori [4] = experiment: Bactericidal activity against CagA-expressing Helicobacter pylori G27 isolated from chronic gastritis patient compound exposure followed by incubation on Columbia-blood agar plate for 3 to 5 days; type: functional; conditions: TDE = time-dependent effect; summary of the method: as §2
Helicobacter pylori [5] = experiment: Antibacterial activity against CagA-deficient Helicobacter pylori Ba142 isolated from chronic gastritis patient after 48 hrs compound exposure followed by incubation on Columbia-blood agar plate for 3 to 5 days; type: functional; summary of the method: as §1
Helicobacter pylori [6] = experiment: Bactericidal activity against CagA-deficient Helicobacter pylori G104 isolated from chronic gastritis patient compound exposure followed by incubation on Columbia-blood agar plate for 3 to 5 days; type: functional, organism-based; conditions: TDE = time-dependent effect; summary of the method: as §2
Helicobacter pylori [7] = experiment: Antibacterial activity against CagA-expressing Helicobacter pylori 2Ca isolated from gastric carcinoma patient after 24 hrs compound exposure followed by incubation on Columbia-blood agar plate for 3 to 5 days; type: functional; summary of the method: as §1
Helicobacter pylori [8] = experiment: Antibacterial activity against CagA-expressing Helicobacter pylori 2Ca isolated from gastric carcinoma patient after 48 hrs compound exposure followed by incubation on Columbia-blood agar plate for 3 to 5 days; type: functional; summary of the method: as §1
Helicobacter pylori [9] = experiment: Antibacterial activity against CagA-expressing Helicobacter pylori 328 isolated from chronic gastritis patient after 24 hrs compound exposure followed by incubation on Columbia-blood agar plate for 3 to 5 days; type: functional; summary of the method: as §1
Helicobacter pylori [10] = experiment: Antibacterial activity against CagA-expressing Helicobacter pylori SI10 isolated from chronic gastritis patient after 48 hrs compound exposure followed by incubation on Columbia-blood agar plate for 3 to 5 days; type: functional; summary of the method: as §2
Helicobacter pylori [11] = experiment: Antibacterial activity against CagA-expressing Helicobacter pylori 18C7 isolated from gastric carcinoma patient after 24 hrs compound exposure followed by incubation on Columbia-blood agar plate for 3 to 5 days; type: functional; summary of the method: as §1
Helicobacter pylori [12] = experiment: Antibacterial activity against CagA-expressing Helicobacter pylori 4Cb isolated from gastric carcinoma patient after 24 hrs compound exposure followed by incubation on Columbia-blood agar plate for 3 to 5 days; type: functional; summary of the method: as §1
Helicobacter pylori [13] = experiment: Antibacterial activity against CagA-deficient Helicobacter pylori NS23 isolated from chronic gastritis patient after 24 hrs compound exposure followed by incubation on Columbia-blood agar plate for 3 to 5 days; type: functional; summary of the method: as §1
Helicobacter pylori [14] = experiment: Antibacterial activity against CagA-expressing Helicobacter pylori 18C7 isolated from gastric carcinoma patient after 48 hrs compound exposure followed by incubation on Columbia-blood agar plate for 3 to 5 days; type: functional; summary of the method: as §1
Helicobacter pylori [15] = experiment: Bactericidal activity against CagA-expressing Helicobacter pylori 328 isolated from chronic gastritis patient compound exposure followed by incubation on Columbia-blood agar plate for 3 to 5 days; type: functional, organism-based; conditions: TDE = time-dependent effect; summary of the method: as §2
Helicobacter pylori [16] = experiment: Antibacterial activity against CagA-deficient Helicobacter pylori G204 isolated from chronic gastritis patient after 48 hrs compound exposure followed by incubation on Columbia-blood agar plate for 3 to 5 days; type: functional; summary of the method: as §1
Helicobacter pylori [17] = experiment: Antibacterial activity against CagA-deficient Helicobacter pylori 328 KM isolated from chronic gastritis patient after 24 hrs compound exposure followed by incubation on Columbia-blood agar plate for 3 to 5 days; type: functional; summary of the method: as §1
Helicobacter pylori [18] = experiment: Antibacterial activity against CagA-deficient Helicobacter pylori NS23 isolated from chronic gastritis patient after 48 hrs compound exposure followed by incubation on Columbia-blood agar plate for 3 to 5 days; type: functional; summary of the method: as §1
Helicobacter pylori [19] = experiment: Antibacterial activity against CagA-deficient Helicobacter pylori G104 isolated from chronic gastritis patient after 24 hrs compound exposure followed by incubation on Columbia-blood agar plate for 3 to 5 days; type: functional; summary of the method: as §1
Helicobacter pylori [20] = experiment: Antibacterial activity against CagA-expressing Helicobacter pylori Ma01 isolated from chronic gastritis patient after 48 hrs compound exposure followed by incubation on Columbia-blood agar plate for 3 to 5 days; type: functional; summary of the method: as §1
Helicobacter pylori [21] = experiment: Antibacterial activity against CagA-expressing Helicobacter pylori 10Kb isolated from gastric carcinoma patient after 24 hrs compound exposure followed by incubation on Columbia-blood agar plate for 3 to 5 days; type: functional; summary of the method: as §1
Helicobacter pylori [22] = experiment: Bactericidal activity against CagA-deficient Helicobacter pylori Ba142 isolated from chronic gastritis patient compound exposure followed by incubation on Columbia-blood agar plate for 3 to 5 days; type: functional, organism-based; conditions: TDE = time-dependent effect; summary of the method: as §2
Helicobacter pylori [23] = experiment: Antibacterial activity against CagA-expressing Helicobacter pylori MD6 isolated from chronic gastritis patient after 48 hrs compound exposure followed by incubation on Columbia-blood agar plate for 3 to 5 days; type: functional; summary of the method: as §1
Helicobacter pylori [24] = experiment: Bactericidal activity against CagA-deficient Helicobacter pylori G204 isolated from chronic gastritis patient compound exposure followed by incubation on Columbia-blood agar plate for 3 to 5 days; type: functional, organism-based; conditions: TDE = time-dependent effect; summary of the method: as §2
Helicobacter pylori [25] = experiment: Antibacterial activity against CagA-expressing Helicobacter pylori 1C1 isolated from gastric carcinoma patient after 24 hrs compound exposure followed by incubation on Columbia-blood agar plate for 3 to 5 days; type: functional; summary of the method: as §1
Helicobacter pylori [26] = experiment: Antibacterial activity against CagA-expressing Helicobacter pylori G20 isolated from chronic gastritis patient after 48 hrs compound exposure followed by incubation on Columbia-blood agar plate for 3 to 5 days; type: functional; summary of the method: as §1
Helicobacter pylori [27] = experiment: Bactericidal activity against CagA-expressing Helicobacter pylori G20 isolated from chronic gastritis patient compound exposure followed by incubation on Columbia-blood agar plate for 3 to 5 days; type: functional, organism-based; conditions: TDE = time-dependent effect; summary of the method: as §2
Helicobacter pylori [28] = experiment: Antibacterial activity against CagA-expressing Helicobacter pylori 18K7 isolated from gastric carcinoma patient after 48 hrs compound exposure followed by incubation on Columbia-blood agar plate for 3 to 5 days; type: functional; summary of the method: as §1
Helicobacter pylori [29] = experiment: Antibacterial activity against CagA-expressing Helicobacter pylori MD6 isolated from chronic gastritis patient after 24 hrs compound exposure followed by incubation on Columbia-blood agar plate for 3 to 5 days; type: functional; summary of the method: as §1
Helicobacter pylori [30] = experiment: Bactericidal activity against CagA-deficient Helicobacter pylori NS23 isolated from chronic gastritis patient compound exposure followed by incubation on Columbia-blood agar plate for 3 to 5 days; type: functional, organism-based; conditions: TDE = time-dependent effect; summary of the method: as §2
Helicobacter pylori [31] = experiment: Bactericidal activity against CagA-expressing Helicobacter pylori SI10 isolated from chronic gastritis patient compound exposure followed by incubation on Columbia-blood agar plate for 3 to 5 days; type: functional, organism-based; conditions: TDE = time-dependent effect; summary of the method: as §2
Helicobacter pylori [32] = experiment: Antibacterial activity against CagA-expressing Helicobacter pylori CCUG17874 isolated from chronic gastritis patient after 48 hrs compound exposure followed by incubation on Columbia-blood agar plate for 3 to 5 days; type: functional; summary of the method: as §1
Helicobacter pylori [33] = experiment: Antibacterial activity against CagA-expressing Helicobacter pylori G20 isolated from chronic gastritis patient after 24 hrs compound exposure followed by incubation on Columbia-blood agar plate for 3 to 5 days; type: functional; summary of the method: as §1

For `Oc1ccc(/C=C/c2cc(O)cc(O)c2)cc1` [RESVERATROL], the MBC (Helicobacter pylori [1]) was 147 µg/mL (≈ 644 µM), the Activity (Helicobacter pylori [2]) was “tde” and the MBC (Helicobacter pylori [3]) was 648 µg/mL (≈ 2840 µM). The Activity (Helicobacter pylori [4]) was “tde”, the MBC (Helicobacter pylori [5]) was 295 µg/mL (≈ 1290 µM) and the Activity (Helicobacter pylori [6]) was “tde”. It also gave an MBC (Helicobacter pylori [7]) of 160 µg/mL (≈ 701 µM), an MBC (Helicobacter pylori [8]) of 160 µg/mL (≈ 701 µM) and an MBC (Helicobacter pylori [9]) of 295 µg/mL (≈ 1290 µM). For the same compound, the MBC (Helicobacter pylori [10]) was 295 µg/mL (≈ 1290 µM), the MBC (Helicobacter pylori [11]) was 37 µg/mL (≈ 162 µM) and the MBC (Helicobacter pylori [12]) was 147 µg/mL (≈ 644 µM). For the same compound, the MBC (Helicobacter pylori [13]) was 147 µg/mL (≈ 644 µM), the MBC (Helicobacter pylori [14]) was 37 µg/mL (≈ 162 µM) and the Activity (Helicobacter pylori [15]) was “tde”. The MBC (Helicobacter pylori [16]) was 648 µg/mL (≈ 2840 µM), the MBC (Helicobacter pylori [17]) was 147 µg/mL (≈ 644 µM) and the MBC (Helicobacter pylori [18]) was 147 µg/mL (≈ 644 µM). The MBC (Helicobacter pylori [19]) was 295 µg/mL (≈ 1290 µM), the MBC (Helicobacter pylori [20]) was 589 µg/mL (≈ 2580 µM) and the MBC (Helicobacter pylori [21]) was 147 µg/mL (≈ 644 µM). The Activity (Helicobacter pylori [22]) was “tde”, the MBC (Helicobacter pylori [23]) was 295 µg/mL (≈ 1290 µM) and the Activity (Helicobacter pylori [24]) was “tde”. The MBC (Helicobacter pylori [25]) was 80 µg/mL (≈ 350 µM), the MBC (Helicobacter pylori [26]) was 640 µg/mL (≈ 2800 µM) and the Activity (Helicobacter pylori [27]) was “tde”. The MBC (Helicobacter pylori [28]) was 147 µg/mL (≈ 644 µM), the MBC (Helicobacter pylori [29]) was 589 µg/mL (≈ 2580 µM) and the Activity (Helicobacter pylori [30]) was “tde”. For the same compound, the Activity (Helicobacter pylori [31]) was “tde”, the MBC (Helicobacter pylori [32]) was 295 µg/mL (≈ 1290 µM) and the MBC (Helicobacter pylori [33]) was 1280 µg/mL (≈ 5610 µM).
